Results on one compound are retold here after ChEMBL document CHEMBL1140384, “Synthesis and structure-activity relationships of suramin-derived P2Y11 receptor antagonists with nanomolar potency” (J Med Chem, 2005).

pIC50: −log10 of the molar value.

The target in one assay is P2Y purinoceptor 2 (Homo sapiens, UniProt P41231). The assay is described as follows: Inhibitory concentration against P2Y2 receptor expressed in 1321N1 astrocytoma Cells; (n=3).
The target of the next assay is P2X purinoceptor 1 (Rattus norvegicus, UniProt P47824). The assay is described as follows: Inhibitory concentration against rat P2X purinoceptor 1 expressed in Xenopus laevis oocytes. Format: functional, cell-based, Oocyte. A digest of the protocol:
(§1)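 Two-electrode voltage clamp on Xenopus laevis oocytes expressing recombinant rat or human P2X subtypes, recording receptor-mediated currents. IC50 values came from nonlinear least-squares Hill fits to pooled concentration-inhibition data; mean ± SEM from at least three experiments.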

The target of the next assay is T1, P2X purinoceptor 4 (Rattus norvegicus, UniProt P51577).
T1 sequence (P51577 whole entry): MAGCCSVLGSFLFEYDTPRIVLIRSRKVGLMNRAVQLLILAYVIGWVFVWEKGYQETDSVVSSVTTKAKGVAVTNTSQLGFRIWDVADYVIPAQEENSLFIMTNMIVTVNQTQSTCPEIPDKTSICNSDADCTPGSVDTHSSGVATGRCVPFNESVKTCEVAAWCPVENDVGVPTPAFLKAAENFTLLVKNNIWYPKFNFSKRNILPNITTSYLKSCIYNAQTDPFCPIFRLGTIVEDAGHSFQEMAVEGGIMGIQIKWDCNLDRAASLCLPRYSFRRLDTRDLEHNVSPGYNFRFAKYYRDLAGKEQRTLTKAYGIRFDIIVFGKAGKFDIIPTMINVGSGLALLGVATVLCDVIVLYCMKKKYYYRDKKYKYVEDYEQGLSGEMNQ
The assay is described as follows: Inhibitory concentration against rat P2X purinoceptor 4 expressed in Xenopus laevis oocytes. Format: functional, cell-based, Oocyte. A digest of the protocol:
as §1

In another assay the target is T2, P2X purinoceptor 7 (Rattus norvegicus, UniProt Q64663).
T2 sequence (Q64663 whole entry): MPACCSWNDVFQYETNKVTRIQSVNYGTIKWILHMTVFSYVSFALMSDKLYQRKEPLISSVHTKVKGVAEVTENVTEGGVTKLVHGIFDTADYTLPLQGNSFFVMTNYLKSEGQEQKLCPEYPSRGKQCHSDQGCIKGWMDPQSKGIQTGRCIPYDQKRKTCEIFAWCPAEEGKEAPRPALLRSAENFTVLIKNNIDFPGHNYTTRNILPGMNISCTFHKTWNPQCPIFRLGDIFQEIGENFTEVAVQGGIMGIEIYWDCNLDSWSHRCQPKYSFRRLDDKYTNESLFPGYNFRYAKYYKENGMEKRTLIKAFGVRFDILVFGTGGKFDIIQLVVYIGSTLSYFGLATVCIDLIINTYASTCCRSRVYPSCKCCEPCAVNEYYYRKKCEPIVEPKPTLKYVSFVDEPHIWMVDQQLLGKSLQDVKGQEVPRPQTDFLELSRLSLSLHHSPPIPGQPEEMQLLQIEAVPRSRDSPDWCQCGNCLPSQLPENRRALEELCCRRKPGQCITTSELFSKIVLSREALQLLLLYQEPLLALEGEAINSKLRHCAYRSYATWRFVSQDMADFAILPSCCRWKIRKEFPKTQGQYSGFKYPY
The assay is described as follows: Inhibitory concentration against rat P2X purinoceptor 7 expressed in Xenopus laevis oocytes. Format: functional, cell-based, Oocyte. A digest of the protocol:
as §1

A further assay addresses T3, P2X purinoceptor 3 (Homo sapiens, UniProt P56373).
T3 sequence (P56373 whole entry): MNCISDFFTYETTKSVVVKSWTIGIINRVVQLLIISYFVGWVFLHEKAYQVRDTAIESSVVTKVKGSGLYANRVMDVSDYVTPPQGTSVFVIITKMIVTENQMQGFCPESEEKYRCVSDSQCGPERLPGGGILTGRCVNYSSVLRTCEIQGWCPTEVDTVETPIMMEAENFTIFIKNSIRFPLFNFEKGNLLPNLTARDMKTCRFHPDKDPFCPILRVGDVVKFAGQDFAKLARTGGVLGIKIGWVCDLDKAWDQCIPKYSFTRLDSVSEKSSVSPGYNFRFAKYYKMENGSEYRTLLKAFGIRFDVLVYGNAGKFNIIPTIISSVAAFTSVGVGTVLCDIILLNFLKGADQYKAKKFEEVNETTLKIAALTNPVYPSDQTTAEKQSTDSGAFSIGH
The assay is described as follows: Inhibitory concentration against human P2X purinoceptor 3 expressed in Xenopus laevis oocytes. Type of assay: functional, cell-based, Oocyte. A digest of the protocol: as §1

In assay [1] the target is T4, P2Y purinoceptor 1 (Homo sapiens, UniProt P47900). The assay is described as follows: Inhibitory concentration against P2Y purinoceptor 1 expressed in 1321N1 astrocytoma Cells; (n=3).
T4 sequence (P47900 whole entry): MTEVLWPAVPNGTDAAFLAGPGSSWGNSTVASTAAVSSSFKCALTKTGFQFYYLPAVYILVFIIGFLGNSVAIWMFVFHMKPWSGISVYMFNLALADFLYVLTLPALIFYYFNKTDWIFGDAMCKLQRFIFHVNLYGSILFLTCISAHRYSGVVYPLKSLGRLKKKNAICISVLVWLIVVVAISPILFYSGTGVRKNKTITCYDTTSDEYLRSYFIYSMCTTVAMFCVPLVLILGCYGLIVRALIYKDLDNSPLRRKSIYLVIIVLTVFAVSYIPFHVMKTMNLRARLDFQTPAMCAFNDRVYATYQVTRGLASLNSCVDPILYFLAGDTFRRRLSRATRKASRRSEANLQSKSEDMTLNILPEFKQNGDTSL
For assay [2], the target named is T5, P2Y purinoceptor 11 (Homo sapiens) (UniProt Q96G91).
T5 sequence (whole entry): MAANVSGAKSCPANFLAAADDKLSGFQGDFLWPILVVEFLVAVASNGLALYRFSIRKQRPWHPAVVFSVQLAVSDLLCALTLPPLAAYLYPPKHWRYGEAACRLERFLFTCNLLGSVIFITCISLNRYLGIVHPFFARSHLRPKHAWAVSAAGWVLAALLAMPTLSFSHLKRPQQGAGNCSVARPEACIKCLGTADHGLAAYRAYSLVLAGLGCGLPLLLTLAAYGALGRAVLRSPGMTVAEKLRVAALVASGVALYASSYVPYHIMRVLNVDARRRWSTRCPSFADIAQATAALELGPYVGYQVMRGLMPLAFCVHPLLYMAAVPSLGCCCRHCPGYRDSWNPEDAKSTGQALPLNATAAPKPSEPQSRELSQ
The assay is described as follows: Relative potency was measured against P2Y purinoceptor 11. Type of assay: functional.

Assay [3] deals with T4, P2Y purinoceptor 1. The assay is described as follows: Percent inhibition of agonist-induced calcium mobilization at P2Y purinoceptor 1 recombinantly expressed in human HEK293 cells at 100 uM dose. Format: functional, cell-based. The note with it: in the assay text read “native in” for “recombinantly expressed in”. The method, boiled down: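 Single 100 µM antagonist dose, preincubated 30 min at 37 °C, in a Ca2+ fluorescence assay (Oregon Green 488 BAPTA-1/AM). Agonists: 31.6 nM 2-MeSADP for native P2Y1 and 3.16 µM UTP for native P2Y2, both in HEK293 cells; 1 µM ATPγS for recombinant P2Y11 in 1321N1 cells. Response expressed as % of agonist control; mean ± SEM, n ≥ 3.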

In assay [4] the target is P2X purinoceptor 4 (Rattus norvegicus) (UniProt P51577). The assay is described as follows: Inhibitory concentration against rat P2X purinoceptor 4 expressed in Xenopus laevis oocytes.

Sequence of P2X purinoceptor 1 (P47824 whole entry, looked up): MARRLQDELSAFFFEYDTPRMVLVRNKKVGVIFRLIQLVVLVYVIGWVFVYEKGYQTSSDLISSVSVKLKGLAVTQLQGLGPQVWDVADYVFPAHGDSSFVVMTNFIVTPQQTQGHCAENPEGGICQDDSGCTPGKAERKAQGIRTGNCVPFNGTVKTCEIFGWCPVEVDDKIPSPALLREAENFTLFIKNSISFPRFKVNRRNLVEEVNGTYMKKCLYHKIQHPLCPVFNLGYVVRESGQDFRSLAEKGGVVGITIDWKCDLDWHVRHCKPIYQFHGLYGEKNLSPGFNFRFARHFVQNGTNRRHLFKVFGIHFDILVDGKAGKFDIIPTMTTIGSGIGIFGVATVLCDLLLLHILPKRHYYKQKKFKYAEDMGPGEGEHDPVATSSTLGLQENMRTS
Sequence of P2Y purinoceptor 2 (P41231 whole entry): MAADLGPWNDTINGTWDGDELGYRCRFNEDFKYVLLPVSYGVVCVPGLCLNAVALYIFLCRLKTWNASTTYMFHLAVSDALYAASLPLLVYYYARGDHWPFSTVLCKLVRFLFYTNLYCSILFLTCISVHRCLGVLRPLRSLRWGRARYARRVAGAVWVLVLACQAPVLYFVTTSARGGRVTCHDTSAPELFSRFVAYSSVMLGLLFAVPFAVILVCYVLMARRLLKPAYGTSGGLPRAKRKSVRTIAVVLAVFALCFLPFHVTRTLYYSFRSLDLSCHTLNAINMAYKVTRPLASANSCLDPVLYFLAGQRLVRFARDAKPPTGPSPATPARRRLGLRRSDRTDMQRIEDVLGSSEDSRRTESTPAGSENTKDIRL

For the compound `O=C(Nc1cccc(C(=O)Nc2cc(C(=O)Nc3ccc(S(=O)(=O)O)c4cc(S(=O)(=O)O)cc(S(=O)(=O)O)c34)ccc2F)c1)Nc1cccc(C(=O)Nc2cc(C(=O)Nc3ccc(S(=O)(=O)O)c4cc(S(=O)(=O)O)cc(S(=O)(=O)O)c34)ccc2F)c1`, the pIC50 (as a rule, the negative decadic logarithm of the IC50, by convention in mol/L) against P2Y purinoceptor 2 is 3.77; at P2X purinoceptor 1 it was 7.09; on P2X purinoceptor 4, under 6.00; at P2X purinoceptor 7, under 5.50; on P2X purinoceptor 3, 6.45; on P2Y purinoceptor 1 [1], 2.74. In addition, the pIC50 in [4] was under 6.00. In assay [2], this compound displayed a Rel potency of 100. Moreover, on P2Y purinoceptor 1 [3], the inhibition – broadly, the share of the control response that was lost under treatment – stood at 63.3%.
